Source: ChEMBL document CHEMBL3272012, “5-(Tetradecyloxy)-2-furancarboxylic acid and related hypolipidemic fatty acid-like alkyloxyarylcarboxylic acids” (J Med Chem, 1977)
One block for each compound: values may come before it. Active and inactive are the calls of the source. The rule behind the calls is not given here.

Key:
Rattus norvegicus [1] = assay: Hypolipidemic activity in Wistar rat assessed as reduction in plasma cholesterol level at 443 umol/kg/day administered through diet for 4 days; type: functional; details: 96 h
How it was run: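 Young male Wistar rats, 170-190 g initial weight, groups of six, given compound mixed thoroughly into Purina Lab Chow ad libitum for 4 or 10 days as stated. Daily dose calculated from food consumption and body weight. Bled by cardiac puncture at end of treatment; plasma cholesterol measured by automated procedure. Expressed as percent reduction versus simultaneous untreated control group; Student's t test.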

Rattus norvegicus [2] = assay: Hypolipidemic activity in Wistar rat assessed as reduction in plasma triglyceride level at 443 umol/kg/day administered through diet for 4 days; type: functional; details: 96 h
How it was run: (§1)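 Young male Wistar rats (initial weight 170-190 g), groups of six, fed compound mixed into Purina Lab Chow ad libitum for 4 or 10 days; daily dose calculated from food consumption and body weight. Bled by cardiac puncture; plasma cholesterol and triglycerides by automated procedures; percent reduction versus simultaneous untreated controls, Student's t test.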

Rattus norvegicus [3] = assay: Increase in cholesterol level in Wistar rat liver at 443 umol/kg/day administered through diet for 4 days; type: ADME, organism-based; details: in vivo, po, 96 h
Rattus norvegicus [4] = assay: Increase in liver weight in Wistar rat at 443 umol/kg/day administered through diet for 4 days; type: ADME, organism-based; details: in vivo, po, 96 h
Rattus norvegicus [5] = assay: Increase in cholesterol level in Wistar rat liver at 193 umol/kg/day administered through diet for 10 days; type: ADME, organism-based; details: in vivo, po, 240 h
Rattus norvegicus [6] = assay: Hypolipidemic activity in Wistar rat assessed as reduction in plasma triglyceride level at 193 umol/kg/day administered through diet for 10 days; type: functional; details: 240 h
How it was run: (§2)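 Young male Wistar rats, 170-190 g initial weight, six per group, fed drug mixed thoroughly into Purina Lab Chow ad libitum for the stated days; daily dose calculated from food consumption and body weight. Bled by cardiac puncture at end; plasma cholesterol and triglycerides by automated procedures, expressed as percent reduction versus simultaneous untreated controls; Student's t test.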

Rattus norvegicus [7] = assay: Increase in liver weight in Wistar rat at 96 umol/kg/day administered through diet for 10 days; type: ADME, organism-based; details: in vivo, po, 240 h
Rattus norvegicus [8] = assay: Hypolipidemic activity in Wistar rat assessed as reduction in plasma cholesterol level at 96 umol/kg/day administered through diet for 10 days; type: functional; details: 240 h; how it was run: as §2
Rattus norvegicus [9] = assay: Hypolipidemic activity in Wistar rat assessed as reduction in plasma triglyceride level at 358 umol/kg/day administered through diet for 10 days; type: functional; details: 240 h
How it was run: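 Young male Wistar rats, 170-190 g at start, six per group, given compound mixed into Purina Lab Chow, fed ad libitum for 4 or 10 days. Daily dose calculated from food consumption and body weight. Rats bled by cardiac puncture at end of treatment. Plasma triglycerides determined by automated procedure. Expressed as percent reduction versus a concurrent untreated control group, Student's t test.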

Rattus norvegicus [10] = assay: Hypolipidemic activity in Wistar rat assessed as reduction in plasma cholesterol level at 193 umol/kg/day administered through diet for 10 days; type: functional; details: 240 h
How it was run: (§3)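 Young male Wistar rats, 170-190 g at start, in groups of six, given compound mixed into Purina Lab Chow ad libitum for 4 or 10 days as stated. Daily dose was calculated from food consumption and body weight. Plasma was taken by cardiac puncture at the end and cholesterol measured by automated procedure. Results are % reduction versus a concurrent untreated control group, with Student's t test.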

Rattus norvegicus [11] = assay: Hypolipidemic activity in Wistar rat assessed as reduction in plasma triglyceride level at 96 umol/kg/day administered through diet for 10 days; type: functional; details: 240 h
Rattus norvegicus [12] = assay: Increase in cholesterol level in Wistar rat liver at 358 umol/kg/day administered through diet for 10 days; type: ADME, organism-based; details: in vivo, po, 240 h
Rattus norvegicus [13] = assay: Increase in liver weight in Wistar rat at 193 umol/kg/day administered through diet for 10 days; type: ADME, organism-based; details: in vivo, po, 240 h
Rattus norvegicus [14] = assay: Increase in cholesterol level in Wistar rat liver at 96 umol/kg/day administered through diet for 10 days; type: ADME, organism-based; details: in vivo, po, 240 h
Rattus norvegicus [15] = assay: Hypolipidemic activity in Wistar rat assessed as reduction in plasma cholesterol level at 358 umol/kg/day administered through diet for 10 days; type: functional; details: 240 h; how it was run: as §3
Rattus norvegicus [16] = assay: Increase in liver weight in Wistar rat at 358 umol/kg/day administered through diet for 10 days; type: ADME, organism-based; details: in vivo, po, 240 h
Rattus norvegicus [17] = assay: Increase in liver weight in Wistar rat at 583 umol/kg/day administered through diet for 10 days; type: ADME, organism-based; details: in vivo, po, 240 h
Rattus norvegicus [18] = assay: Increase in liver weight in Wistar rat at 314 umol/kg/day administered through diet for 10 days; type: ADME, organism-based; details: in vivo, po, 240 h
Rattus norvegicus [19] = assay: Hypolipidemic activity in Wistar rat assessed as reduction in plasma cholesterol level at 410 umol/kg/day administered through diet for 4 days; type: functional; details: 96 h; how it was run: as §3
Rattus norvegicus [20] = assay: Increase in cholesterol level in Wistar rat liver at 154 umol/kg/day administered through diet for 10 days; type: ADME, organism-based; details: in vivo, po, 240 h
Rattus norvegicus [21] = assay: Hypolipidemic activity in Wistar rat assessed as reduction in plasma cholesterol level at 154 umol/kg/day administered through diet for 10 days; type: functional; details: 240 h; how it was run: as §3
Rattus norvegicus [22] = assay: Hypolipidemic activity in Wistar rat assessed as reduction in plasma triglyceride level at 154 umol/kg/day administered through diet for 10 days; type: functional; details: 240 h; how it was run: as §2
Rattus norvegicus [23] = assay: Inhibition of cholesterol biosynthesis in meal fed Wistar rat liver assessed as sodium [1-14C]acetate incorporation at 95 mg/kg/day administered through diet for 7 days measured 1 hr after labeled acetate challenge by liquid scintillation spectrometry (reference value: 41.3 +/- 3.2 x 10^-3 dpm); type: functional
Rattus norvegicus [24] = assay: Hypolipidemic activity in Wistar rat assessed as reduction in plasma triglyceride level at 314 umol/kg/day administered through diet for 10 days; type: functional; details: 240 h; how it was run: as §2
Rattus norvegicus [25] = assay: Increase in cholesterol level in Wistar rat liver at 314 umol/kg/day administered through diet for 10 days; type: ADME, organism-based; details: in vivo, po, 240 h
Rattus norvegicus [26] = assay: Inhibition of cholesterol biosynthesis in Ad Lib fed Wistar rat liver assessed as sodium [1-14C]acetate incorporation at 154 mg/kg/day administered through diet for 7 days measured 1 hr after labeled acetate challenge by liquid scintillation spectrometry (reference value: 12.7 +/- 2.6 x 10^-3 dpm); type: functional
Rattus norvegicus [27] = assay: Inhibition of fatty acid synthesis in Wistar rat liver assessed as drug incorporation into phospholipid administered for 2 weeks by gas chromatography; type: functional, organism-based
Rattus norvegicus [28] = assay: Increase in cholesterol level in Wistar rat liver at 583 umol/kg/day administered through diet for 10 days; type: ADME, organism-based; details: in vivo, po, 240 h
Rattus norvegicus [29] = assay: Inhibition of fatty acid biosynthesis in Ad Lib fed Wistar rat liver assessed as sodium [1-14C]acetate incorporation at 154 mg/kg/day administered through diet for 7 days measured 1 hr after labeled acetate challenge by liquid scintillation spectrometry (reference value: 27.2 +/- 4.8 x 10^-3 dpm); type: functional
Rattus norvegicus [30] = assay: Hypolipidemic activity in Wistar rat assessed as reduction in plasma cholesterol level at 583 umol/kg/day administered through diet for 10 days; type: functional; details: 240 h; how it was run: as §1
Rattus norvegicus [31] = assay: Hypolipidemic activity in Wistar rat assessed as reduction in plasma triglyceride level at 583 umol/kg/day administered through diet for 10 days; type: functional; details: 240 h
Rattus norvegicus [32] = assay: Hypolipidemic activity in Wistar rat assessed as reduction in plasma cholesterol level at 314 umol/kg/day administered through diet for 10 days; type: functional; details: 240 h; how it was run: as §3
Rattus norvegicus [33] = assay: Hypolipidemic activity in Wistar rat assessed as reduction in plasma triglyceride level at 410 umol/kg/day administered through diet for 4 days; type: functional; details: 96 h
Rattus norvegicus [34] = assay: Inhibition of cholesterol synthesis in Wistar rat liver assessed as drug incorporation into cholesterol ester administered for 2 weeks by gas chromatography; type: functional, organism-based
Rattus norvegicus [35] = assay: Inhibition of cholesterol synthesis in Wistar rat liver assessed as drug incorporation into triglycerides administered for 2 weeks by gas chromatography; type: functional, organism-based
Rattus norvegicus [36] = assay: Increase in liver weight in Wistar rat at 154 umol/kg/day administered through diet for 10 days; type: ADME, organism-based; details: in vivo, po, 240 h
Rattus norvegicus [37] = assay: Increase in liver weight in Wistar rat at 410 umol/kg/day administered through diet for 4 days; type: ADME, organism-based; details: in vivo, po, 96 h
Rhesus monkey [38] = assay: Hypolipidemic activity in rhesus monkey assessed as reduction in plasma cholesterol level at 92 umol/kg/day administered for 28 days; type: functional; details: Macaca mulatta, 672 h
Rattus norvegicus [39] = assay: Inhibition of fatty acid biosynthesis in meal fed Wistar rat liver assessed as sodium [1-14C]acetate incorporation at 95 mg/kg/day administered through diet for 7 days measured 1 hr after labeled acetate challenge by liquid scintillation spectrometry (reference value: 182 +/- 22 x 10^-3 dpm); type: functional
Rhesus monkey [40] = assay: Hypolipidemic activity in rhesus monkey assessed as reduction in plasma cholesterol level at 308 umol/kg/day administered for 28 days; type: functional; details: Macaca mulatta, 672 h
Rattus norvegicus [41] = assay: Increase in cholesterol level in Wistar rat liver at 410 umol/kg/day administered through diet for 4 days; type: ADME, organism-based; details: in vivo, po, 96 h
Rattus norvegicus [42] = assay: Increase in cholesterol level in Wistar rat liver at 403 umol/kg/day administered through diet for 4 days; type: ADME, organism-based; details: in vivo, po, 96 h
Rattus norvegicus [43] = assay: Hypolipidemic activity in Wistar rat assessed as reduction in plasma triglyceride level at 403 umol/kg/day administered through diet for 4 days; type: functional; details: 96 h
Rattus norvegicus [44] = assay: Increase in liver weight in Wistar rat at 403 umol/kg/day administered through diet for 4 days; type: ADME, organism-based; details: in vivo, po, 96 h
Rattus norvegicus [45] = assay: Hypolipidemic activity in Wistar rat assessed as reduction in plasma cholesterol level at 403 umol/kg/day administered through diet for 4 days; type: functional; details: 96 h; how it was run: as §3

Activity (Rattus norvegicus [3]): 0%
Activity (Rattus norvegicus [4]): 6%
SMILES: CCCCCCCCCCCCCCOc1ccc(C(=O)OCC)o1
inhibition in vivo at 443 µmol/kg (Rattus norvegicus [1]): 30%
inhibition in vivo at 443 µmol/kg (Rattus norvegicus [2]): 64%

Activity (Rattus norvegicus [5]): 11%
Activity (Rattus norvegicus [7]): 1%
Activity (Rattus norvegicus [12]): 10%
Activity (Rattus norvegicus [13]): 1%
Activity (Rattus norvegicus [14]): 0%
Activity (Rattus norvegicus [16]): 3%
SMILES: CCCCCCCCCCCCCCOc1ccc(C(=O)CC(=O)OCC)cc1
inhibition in vivo at 193 µmol/kg (Rattus norvegicus [6]): 43%
inhibition in vivo at 96 µmol/kg (Rattus norvegicus [8]): 13%
inhibition in vivo at 358 µmol/kg (Rattus norvegicus [9]): 59%
inhibition in vivo at 193 µmol/kg (Rattus norvegicus [10]): 20%
inhibition in vivo at 96 µmol/kg (Rattus norvegicus [11]): 44%
inhibition in vivo at 358 µmol/kg (Rattus norvegicus [15]): 30%

Activity (Rattus norvegicus [17]): 33%
Activity (Rattus norvegicus [18]): 15%
Activity (Rattus norvegicus [20]): 5%
Activity (Rattus norvegicus [25]): 0%
Activity (Rattus norvegicus [28]): 0%
Activity (Rattus norvegicus [36]): 1%
Activity (Rattus norvegicus [37]): 6%
Activity (Rattus norvegicus [41]): 12%
SMILES: CCCCCCCCCCCCCCOc1ccc(C(=O)O)o1 [TOFA]
inhibition in vivo at 410 µmol/kg (Rattus norvegicus [19]): 40%
inhibition in vivo at 154 µmol/kg (Rattus norvegicus [21]): 12%
inhibition in vivo at 154 µmol/kg (Rattus norvegicus [22]): 27%
Activity (Rattus norvegicus [23]): 40800 dpm
inhibition in vivo at 314 µmol/kg (Rattus norvegicus [24]): 61%
Activity (Rattus norvegicus [26]): 14900 dpm
inhibition (Rattus norvegicus [27]): Active
Activity (Rattus norvegicus [29]): 22800 dpm
inhibition in vivo at 583 µmol/kg (Rattus norvegicus [30]): 64%
inhibition in vivo at 583 µmol/kg (Rattus norvegicus [31]): 92%
inhibition in vivo at 314 µmol/kg (Rattus norvegicus [32]): 38%
inhibition in vivo at 410 µmol/kg (Rattus norvegicus [33]): 75%
inhibition (Rattus norvegicus [34]): inactive
inhibition (Rattus norvegicus [35]): inactive
inhibition in vivo at 92 µmol/kg (Rhesus monkey [38]): 10%
Activity (Rattus norvegicus [39]): 60000 dpm
inhibition in vivo at 308 µmol/kg (Rhesus monkey [40]): 24%

Activity (Rattus norvegicus [42]): 1%
Activity (Rattus norvegicus [44]): 14%
SMILES: CCCCCCCCCCCCCCOc1ccc(C(=O)n2ccnc2)o1
inhibition in vivo at 403 µmol/kg (Rattus norvegicus [43]): 39%
inhibition in vivo at 403 µmol/kg (Rattus norvegicus [45]): 22%
